ChEMBL document CHEMBL4330094, “Potent Metabolic Sialylation Inhibitors Based on C-5-Modified Fluorinated Sialic Acids” (J Med Chem, 2019)
Active and inactive are the calls of the source. No cut-off for these calls is given here.

Experiments:
B16-F10 [1] = assay: Inhibition of sialyltransferase in mouse B16-F10 cells assessed as recovery time for sialylation at 25.6 uM pretreated for 3 days followed by washing and re-seeding and measured after 6 days by biotinylated MAL2 lectin-based flow cytometry; assay type: cell-based
Summary of the method: (§1)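 B16-F10 cells were pretreated 3 days with 25.6 or 51.2 µM compound or DMSO, washed, reseeded, and sampled daily for 6 days. They were stained with biotinylated MALII (5 µg/ml, 45-60 min, 4 °C) plus streptavidin-PE. Flow cytometry MFI was normalized to control as % lectin binding.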

B16-F10 [2] = assay: Relative inhibitory potency, ratio of SiaFAc to compound EC50 for inhibition of sialyltransferase in mouse B16-F10 cells; assay type: cell-based
[3] = Inhibition of sialyltransferase in mouse EL4 cells assessed as decrease in lectin binding after 3 days by biotinylated MAL2 lectin and streptavidin-PE based flow cytometry; assay type: cell-based
Summary of the method: (§2)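 Each cell line was incubated 3 days with increasing compound concentrations or equivalent DMSO. Cells were stained with biotinylated MALII (5 µg/ml) in carbo-free blocking buffer with 1 mM CaCl/MgCl for 45-60 min at 4 °C, washed in PBS/1% BSA/0.02% azide, then stained with streptavidin-PE for 20 min at 4 °C. For flow cytometry, MFI was normalized to control as % lectin binding.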

B16-F10 [4] = assay: Effect on total cell surface glycosylation in mouse B16F10 cells assessed as inhibition of biotinylated PSA-lectin binding at 102.4 uM after 3 days by flow cytometry; assay type: cell-based; settings: b16-f10, 72 h
Summary of the method: (§3)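 B16-F10 cells were exposed 3 days to 102.4 µM compound or DMSO. Staining used biotinylated lectins (AAL 5, PNA 5, GSL-I 1, LCA 1, PHA-L 1, PSA 1, SJA 1, WGA 1 µg/ml) in carbo-free blocking buffer with 1 mM CaCl and 1 mM MgCl for 45-60 min at 4 °C, then streptavidin-PE for 20 min at 4 °C. Flow cytometry read-out was MFI, mean ± SEM from two independent experiments.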

[5] = Inhibition of sialyltransferase in mouse B16F10 cells assessed as decrease in lectin binding after 3 days by biotinylated MAL2 lectin and streptavidin-PE based flow cytometry; assay type: cell-based; summary of the method: as §2
[6] = Inhibition of sialyltransferase in mouse 9464D cells assessed as decrease in lectin binding after 3 days by biotinylated MAL2 lectin and streptavidin-PE based flow cytometry; assay type: cell-based; summary of the method: as §2
B16-F10 [7] = assay: Effect on total cell surface glycosylation in mouse B16F10 cells assessed as inhibition of biotinylated PHA-L lectin binding at 102.4 uM after 3 days by flow cytometry; assay type: cell-based; settings: b16-f10, 72 h; summary of the method: as §3
B16-F10 [8] = assay: Effect on total cell surface glycosylation in mouse B16F10 cells assessed as inhibition of biotinylated SJA-lectin binding at 102.4 uM after 3 days by flow cytometry; assay type: cell-based; settings: b16-f10, 72 h; summary of the method: as §3
B16-F10 [9] = assay: Cytotoxicity against mouse B16F10 cells assessed as reduction in metabolic activity at 204.8 uM after 3 days by MTT assay; assay type: ADME, cell-based; settings: b16-f10, 72 h
[10] = Inhibition of sialyltransferase in HEK293 cells assessed as decrease in lectin binding after 3 days by biotinylated MAL2 lectin and streptavidin-PE based flow cytometry; assay type: cell-based, Homo sapiens; summary of the method: as §2
B16-F10 [11] = assay: Cytotoxicity against mouse B16F10 cells assessed as reduction in metabolic activity at <51.2 uM after 3 days by MTT assay; assay type: ADME, cell-based; settings: b16-f10, 72 h
B16-F10 [12] = assay: Effect on total cell surface glycosylation in mouse B16F10 cells assessed as inhibition of biotinylated WGA-lectin binding at 102.4 uM after 3 days by flow cytometry; assay type: cell-based; settings: b16-f10, 72 h; summary of the method: as §3
[13] = target: N-acylneuraminate cytidylyltransferase (Mus musculus, UniProt Q99KK2); assay: Prodrug activation in mouse B16F10 cells assessed as CMAS-mediated CMP-SiaFR levels at 51.2 uM after 1 to 24 hrs using fluorinated compounds by reverse-phase ion pairing chromatography/triple quadrupole mass spectrometric analysis; assay type: cell-based
Summary of the method: (§4)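 B16-F10 cells were incubated 1, 2, 4, 8 or 24 h with 51.2 µM fluorinated analogue or DMSO. Cells were washed with ammonium carbonate buffer (pH 7.4) and snap-frozen in liquid nitrogen. Extraction was twice for 3 min with cold 40% acetonitrile/40% methanol/20% water, followed by centrifugation for 3 min and vacuum drying.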

B16-F10 [14] = assay: Inhibition of sialyltransferase in mouse B16-F10 cells assessed as recovery time for sialylation at 51.2 uM pretreated for 3 days followed by washing and re-seeding and measured after 6 days by biotinylated MAL2 lectin-based flow cytometry; assay type: cell-based; summary of the method: as §1
B16-F10 [15] = assay: Effect on total cell surface glycosylation in mouse B16F10 cells assessed as inhibition of biotinylated PNA lectin binding at 102.4 uM after 3 days by flow cytometry; assay type: cell-based; settings: b16-f10, 72 h; summary of the method: as §3
[16] = Inhibition of sialyltransferase in human THP1 cells assessed as decrease in lectin binding after 3 days by biotinylated MAL2 lectin and streptavidin-PE based flow cytometry; assay type: cell-based; summary of the method: as §2
B16-F10 [17] = assay: Effect on total cell surface glycosylation in mouse B16F10 cells assessed as inhibition of biotinylated GSL1-lectin binding at 102.4 uM after 3 days by flow cytometry; assay type: cell-based; settings: b16-f10, 72 h; summary of the method: as §3
B16-F10 [18] = assay: Effect on total cell surface glycosylation in mouse B16F10 cells assessed as inhibition of biotinylated LCA-lectin binding at 102.4 uM after 3 days by flow cytometry; assay type: cell-based; settings: b16-f10, 72 h; summary of the method: as §3
B16-F10 [19] = assay: Effect on total cell surface glycosylation in mouse B16F10 cells assessed as inhibition of biotinylated AAL-lectin binding at 102.4 uM after 3 days by flow cytometry; assay type: cell-based; settings: b16-f10, 72 h; summary of the method: as §3
[20] = Inhibition of sialyltransferase in human HeLa cells assessed as decrease in lectin binding after 3 days by biotinylated MAL2 lectin and streptavidin-PE based flow cytometry; assay type: cell-based; summary of the method: as §2
B16-F10 [21] = assay: Inhibition of sialyltransferase in mouse B16-F10 cells assessed as reduction in CMP-Sia pool at 51.2 uM after 1 to 24 hrs using fluorinated compounds by reverse-phase ion pairing chromatography/triple quadrupole mass spectrometric analysis; assay type: cell-based; summary of the method: as §4

Sequence of N-acylneuraminate cytidylyltransferase (Q99KK2 whole entry): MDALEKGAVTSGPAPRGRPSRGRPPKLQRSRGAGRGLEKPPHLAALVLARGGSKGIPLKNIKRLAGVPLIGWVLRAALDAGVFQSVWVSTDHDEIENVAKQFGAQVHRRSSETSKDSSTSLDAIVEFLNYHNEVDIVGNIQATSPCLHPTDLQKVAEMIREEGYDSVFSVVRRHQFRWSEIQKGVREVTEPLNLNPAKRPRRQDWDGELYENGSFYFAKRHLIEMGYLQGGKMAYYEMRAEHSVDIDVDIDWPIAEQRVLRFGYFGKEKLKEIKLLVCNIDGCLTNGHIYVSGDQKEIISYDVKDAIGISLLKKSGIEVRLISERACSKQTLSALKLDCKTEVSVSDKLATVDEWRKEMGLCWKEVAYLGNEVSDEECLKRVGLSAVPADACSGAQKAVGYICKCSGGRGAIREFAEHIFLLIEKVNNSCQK

Row | EC50 [3] [µM] | EC50 [5] [µM] | EC50 [6] [µM] | EC50 [10] [µM] | Drug metabolism [13] | EC50 [16] [µM] | EC50 [20] [µM] | Structure (SMILES) | sialylation recovery time (B16-F10 [1]) | Ratio EC50 (B16-F10 [2]) | Activity (B16-F10 [4]) | Activity (B16-F10 [7]) | Activity (B16-F10 [8]) | Activity (B16-F10 [9]) | Activity (B16-F10 [11]) | Activity (B16-F10 [12]) | TIME (B16-F10 [14]) [h] | Activity (B16-F10 [15]) | Activity (B16-F10 [17]) | Activity (B16-F10 [18]) | Activity (B16-F10 [19]) | also measured
1 | 51 | 0.72 | 10.7 | 1.19 | Metabolite_Detected | 0.42 | 1.65 | C#CCOC(=O)N[C@H]1[C@H]([C@H](OC(C)=O)[C@@H](COC(C)=O)OC(C)=O)OC(OC(C)=O)(C(=O)OC)[C@H](F)[C@@H]1OC(C)=O (stereo partly specified) | Active | 37 | Non-Toxic | Non-Toxic | Non-Toxic | Non-Toxic | Non-Toxic | Non-Toxic | 120 to 144 | Non-Toxic | Non-Toxic | Non-Toxic | Non-Toxic | inhibition (B16-F10 [21]): Active
2 | > 102 | 26.8 | > 102 | 45.2 | Metabolite_Detected | 8.5 | 53 | COC(=O)C1(OC(C)=O)O[C@@H]([C@H](OC(C)=O)[C@@H](COC(C)=O)OC(C)=O)[C@H](NC(C)=O)[C@@H](OC(C)=O)[C@H]1F (stereo partly specified) | Active |  | Non-Toxic | Non-Toxic | Non-Toxic | Non-Toxic | Non-Toxic | Non-Toxic | 48 to 72 | Non-Toxic | Non-Toxic | Non-Toxic | Non-Toxic | 
3 | 42 | 1.78 | 8.91 | 2.02 | Metabolite_Detected | 0.45 | 2.02 | CCOC(=O)N[C@H]1[C@H]([C@H](OC(C)=O)[C@@H](COC(C)=O)OC(C)=O)OC(OC(C)=O)(C(=O)OC)[C@H](F)[C@@H]1OC(C)=O (stereo partly specified) | Active | 15 | Non-Toxic | Non-Toxic | Non-Toxic | Non-Toxic | Non-Toxic | Non-Toxic | 120 to 144 | Non-Toxic | Non-Toxic | Non-Toxic | Non-Toxic | inhibition (B16-F10 [21]): Active
4 | > 102 | 40.6 | > 102 | 26.2 | Metabolite_Detected | 10.4 | 62.3 | C#CCCC(=O)N[C@H]1[C@H]([C@H](OC(C)=O)[C@@H](COC(C)=O)OC(C)=O)OC(OC(C)=O)(C(=O)OC)[C@H](F)[C@@H]1OC(C)=O (stereo partly specified) | Active | 1 | Non-Toxic | Non-Toxic | Non-Toxic | Non-Toxic | Non-Toxic | Non-Toxic | 48 to 72 | Non-Toxic | Non-Toxic | Non-Toxic | Non-Toxic | 
